Laboratory results: ChEMBL document CHEMBL1122480, “Synthesis and pharmacological studies of 4,4-disubstituted piperidines: a new class of compounds with potent analgesic properties” (J Med Chem, 1983)

Assays:
[1] = system: Mus musculus; test: Analgesic activity using PQW test, oral administration; type: functional
Procedure, shortened: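 Oral drug in mice, followed by phenylbenzoquinone-induced writhing. Analgesia is scored as fewer abdominal contractions in a group of five animals than in a control group. ED50 is the dose that reduces contractions by 50%, estimated graphically by the Litchfield method. Otherwise the percentage of animals showing analgesia is given.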

[2] = system: Mus musculus; test: Analgesic activity in tail flick test, oral administration; type: functional
Procedure, shortened: (§1)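 Mouse tail-flick test against a noxious heat stimulus (D'Amour–Smith method), with drug given by the stated route. […] Where no exact ED50 was obtained, the percentage of animals showing analgesia is reported.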

[3] = system: Mus musculus; test: Analgesic activity in tail flick test, subcutaneous administration; type: functional; procedure, shortened: as §1
[4] = target: T1, Opioid receptor (Rattus norvegicus, UniProt P33533+P34975+P33535); test: Inhibition of [3H]naloxone binding to rat brain membrane with 100 mM NaCl.
[5] = target: T1, Opioid receptor; test: Inhibition of [3H]-Naloxone binding to rat brain membrane without NaCl
[6] = system: Mus musculus; test: 5 HTP (5-hydroxytryptophan) antagonism in mouse 0.5 hr after subcutaneous administration (0.003-0.1 dose range).; type: functional; settings: sc
Procedure, shortened: (§2)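 Mice received drug sc over the stated dose range, then DL-5-hydroxytryptophan to induce head twitches. ED50 is the dose that cut the mean number of head twitches by 50% versus a saline-treated control group (N = 5-10). It was estimated graphically by the Litchfield method.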

[7] = system: Mus musculus; test: 5 HTP (5-hydroxytryptophan) antagonism in mouse 0.5 h after subcutaneous administration (0.03-0.1 dose range).; type: functional; settings: sc; procedure, shortened: as §2
[8] = target: T2, Serotonin (5-HT) receptor (Homo sapiens) (UniProt P30939+P41595+Q13639+P28222+P46098+P08908+P28221+P28223+P28335+P28566+P34969+P50406+P47898+A5X5Y0+O95264+Q70Z44+Q8WXA8); test: Serotonin antagonism in guinea pig 0.5 hr after oral administration.; type: functional, organism-based; settings: Cavia porcellus; target entry is the homologue from another species
Procedure, shortened: (§3)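 Guinea pigs were protected against a lethal serotonin dose, per the cited Roemer and Weidmann method. Test substance was given subcutaneously or orally, as named in each line. Protection was assessed at the stated interval after dosing (0.5, 6 or 24 h). ED50 (mg/kg) was estimated graphically by the Litchfield method.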

[9] = target: T2, Serotonin (5-HT) receptor (Homo sapiens); test: Serotonin antagonism in guinea pig 0.5 hr after subcutaneous administration.; type: functional, organism-based; settings: Cavia porcellus; target entry is the homologue from another species; procedure, shortened: as §3
[10] = target: T2, Serotonin (5-HT) receptor (Homo sapiens); test: Serotonin antagonism in guinea pig 24 hr after oral administration.; type: functional, organism-based; settings: Cavia porcellus; target entry is the homologue from another species; procedure, shortened: as §3
[11] = target: T2, Serotonin (5-HT) receptor (Homo sapiens); test: Serotonin antagonism in guinea pig 24 hr after subcutaneous administration.; type: functional, organism-based; settings: Cavia porcellus; target entry is the homologue from another species; procedure, shortened: as §3
[12] = target: T2, Serotonin (5-HT) receptor (Homo sapiens); test: Serotonin antagonism in guinea pig 6 hr after oral administration.; type: functional, organism-based; settings: Cavia porcellus; target entry is the homologue from another species; procedure, shortened: as §3
[13] = target: T2, Serotonin (5-HT) receptor (Homo sapiens); test: Serotonin antagonism in guinea pig 6 h after subcutaneous administration.; type: functional, organism-based; settings: Cavia porcellus; target entry is the homologue from another species; procedure, shortened: as §3
[14] = Mus musculus, po, read-out: ED50
[15] = Mus musculus, Tail, po, read-out: ED50
[16] = Mus musculus, Tail, sc, read-out: ED50

SMILES | ED50 [1, 14] [mg/kg] | ED50 [2, 15] [mg/kg] | ED50 [3, 16] [mg/kg] | also measured
CN(C(=O)CC1(O)CCN(CCc2ccccc2Cl)CC1)C1CCCCC1.Cl | > 18 | < 56 | > 3.2 | 
CC(C(=O)N(C1CCCCC1)C1CCCCC1)C1(O)CCN(CCc2ccccc2Cl)CC1.Cl (stereo not drawn) | < 56 | > 100 | > 56 | 
C=CCN(C(=O)C(C)C1(O)CCN(CCc2ccccc2Cl)CC1)c1ccccc1OC.O=C(O)/C=C\C(=O)O (stereo not drawn) | 0.56 | 7.6 | 0.09 | IC50 [4]: 2.9 nM; IC50 [5]: 0.41 nM
CN1CC[C@]23c4c5ccc(O)c4O[C@H]2[C@@H](O)C=C[C@H]3[C@H]1C5 [MORPHINE] | 1.4 | 23 | 3.4 | 
COc1ccccc1N(C)C(=O)C(C)C1(O)CCN(CCc2ccccc2Cl)CC1.O=C(O)/C=C\C(=O)O (stereo not drawn) | 18 | > 18 | 0.68 | IC50 [4]: 51 nM; IC50 [5]: 3.3 nM
CCC(=O)OC1(C(C)C(=O)N(C)C2CCCCC2)CCN(CCc2ccccc2Cl)CC1 (stereo not drawn) | < 56 |  | < 3.2 | 
CC(C(=O)N(C)C1CCCCC1)C1(O)CCN(C)CC1.Cl (stereo not drawn) | > 56 | > 100 | > 56 | 
Cc1ccc(CCN2CCC(O)(C(C)C(=O)N(C)C3CCCCC3)CC2)cc1.Cl (stereo not drawn) | < 56 | 100 | > 3.2 | 
Br.CCCCCCCN1CCC(O)(C(C)C(=O)N(C)C2CCCCC2)CC1 (stereo not drawn) | > 56 | > 100 | > 56 | 
CN(C(=O)C1(C2(O)CCN(CCc3ccccc3Cl)CC2)CCCC1)C1CCCCC1.O=C(O)/C=C/C(=O)O | > 56 | 100 | > 56 | 
CN(C(=O)C1(C2(O)CCN(CCc3ccccc3Cl)CC2)CC1)C1CCCCC1.O=C(O)/C=C\C(=O)O | > 56 |  | 10 | 
CC(C(=O)N(C)C1CCCCC1)C1CCN(CCc2ccccc2Cl)CC1.Cl (stereo not drawn) | < 18 | 37 | 2.9 | 
COc1ccccc1NC(=O)C(C)(C)C1(O)CCN(CCc2ccccc2Cl)CC1.Cl | < 56 |  | > 32 | 
CC(C(=O)N(C)C1CCCCC1)C1(O)CCN(CCc2ccccc2)CC1.Cl (stereo not drawn) | 18 | > 56 | 18 | 
CCCN(C(=O)C(C)C1(O)CCN(CCc2ccccc2Cl)CC1)c1ccccc1OC.O=C(O)/C=C/C(=O)O (stereo not drawn) | 1.8 | 5.4 | 0.11 | ED50 [6]: 0.015 mg/kg; IC50 [4]: 0.66 nM; IC50 [5]: 0.51 nM
CCOc1ccccc1N(C)C(=O)C(C)C1(O)CCN(CCc2ccccc2Cl)CC1.O=C(O)/C=C/C(=O)O (stereo not drawn) | 1.8 | < 32 | 0.51 | IC50 [4]: 10 nM; IC50 [5]: 0.98 nM
C=CCN(C(=O)C(C)C1(O)CCN(CCc2ccccc2Cl)CC1)C1CCCCC1.O=C(O)/C=C\C(=O)O (stereo not drawn) | < 32 |  | 4 | IC50 [4]: 20 nM; IC50 [5]: 2.4 nM
CCCCN(CCCC)C(=O)C(C)C1(O)CCN(CCc2ccccc2Cl)CC1.O=C(O)/C=C/C(=O)O (stereo not drawn) | < 30 | < 100 | < 50 | 
CC(C(=O)N(C)c1ccc(Cl)cc1)C1(O)CCN(CCc2ccccc2Cl)CC1.O=C(O)/C=C/C(=O)O (stereo not drawn) | 9.7 | > 56 | 6.8 | 
CN1CCC(=C2c3ccccc3C=Cc3ccccc32)CC1 [CYPROHEPTADINE] |  |  |  | ED50 [6]: 0.015 mg/kg

SMILES | ED50 [1, 14] [mg/kg] | ED50 [2, 15] [mg/kg] | ED50 [3, 16] [mg/kg] | also measured
Br.COc1cccc(CCN2CCC(O)(C(C)C(=O)N(C)C3CCCCC3)CC2)c1 (stereo not drawn) | > 18 |  | 18 | 
CCCCC(C(=O)N(C)C1CCCCC1)C1(O)CCN(CCc2ccccc2Cl)CC1.O=C(O)/C=C/C(=O)O (stereo not drawn) | > 56 | > 100 | > 56 | 
C=CCN1CCC(O)(C(C)C(=O)N(C)C2CCCCC2)CC1.O=C(O)/C=C/C(=O)O (stereo not drawn) | 1 |  | 32 | 
Br.CC(C)C(C(=O)N(C)C1CCCCC1)C1(O)CCN(CCc2ccccc2Cl)CC1 (stereo not drawn) | < 56 | > 100 | > 56 | 
COc1ccccc1NC(=O)C(C)C1(O)CCN(CCc2ccccc2Cl)CC1.O=C(O)/C=C/C(=O)O (stereo not drawn) | 5.6 |  | > 18 | 
CC(C(=O)N(C)c1cccc(O)c1)C1(O)CCN(CCc2ccccc2Cl)CC1.O=C(O)/C=C/C(=O)O (stereo not drawn) | > 18 |  | > 56 | 
CCCN(C(=O)C(C)C1(OC(=O)CC)CCN(CCc2ccccc2Cl)CC1)c1ccccc1OC.O=C(O)/C=C\C(=O)O (stereo not drawn) | 1 | 100 | 32 | 
C#CCN(C(=O)C(C)C1(O)CCN(CCc2ccccc2Cl)CC1)c1ccccc1OC.O=C(O)/C=C\C(=O)O (stereo not drawn) | 0.56 | 5.4 | 0.13 | IC50 [4]: 4.2 nM; IC50 [5]: 0.41 nM
CCCCNC(=O)C(C)C1(O)CCN(CCc2ccccc2Cl)CC1 (stereo not drawn) | > 32 | < 100 | > 18 | 
CCN(C(=O)C(C)C1(O)CCN(CCc2ccccc2Cl)CC1)c1ccccc1OC.O=C(O)/C=C/C(=O)O (stereo not drawn) | 56 | 4.9 | 0.07 | ED50 [7]: 0.07 mg/kg; IC50 [4]: 6.3 nM; IC50 [5]: 0.94 nM
CCCN(C(=O)C(C)C1(O)CCN(CCc2ccccc2Cl)CC1)C1CCCCC1 (stereo not drawn) | < 32 | 56 | > 10 | 
CC(C(=O)N(C1CCCCC1)C(C)(C)C)C1(O)CCN(CCc2ccccc2Cl)CC1.O=C(O)/C=C/C(=O)O (stereo not drawn) | < 56 | > 56 | > 10 | 
CCOc1ccccc1N(CC)C(=O)C(C)C1(O)CCN(CCc2ccccc2Cl)CC1 (stereo not drawn) | 1.8 | 10 | 0.26 | IC50 [4]: 1.8 nM; IC50 [5]: 0.55 nM
CC(C(=O)N(C)C1CCCCC1)C1(O)CCN(CCc2ccccc2Cl)CC1 (stereo in doubt; 15) |  |  |  | ED50 [8]: 0.01 mg/kg; ED50 [9]: 0.015 mg/kg; ED50 [10]: 0.045 mg/kg; ED50 [11]: 0.028 mg/kg; ED50 [12]: 0.009 mg/kg; ED50 [13]: 0.007 mg/kg
CC(C(=O)N(C)C1CCCCC1)C1(O)CCN(CCc2ccccc2Cl)CC1.O=C(O)/C=C\C(=O)O (single isomer, unassigned; (-)) |  |  |  | ED50 [1]: 20 mg/kg; ED50 [2]: 100 mg/kg; ED50 [3]: 42 mg/kg
CC(C(=O)N(C)C1CCCCC1)C1(O)CCN(CCc2ccccc2Cl)CC1 (stereo not drawn) [PIPRAMADOL] | 10 | 100 | 3.8 | 
CN1CCC(=C2c3ccccc3CCc3sccc32)CC1 [PIZOTYLINE] |  |  |  | ED50 [6]: 0.015 mg/kg
CC(C(=O)NC1CCCCC1)C1(O)CCN(CCc2ccccc2Cl)CC1.O=C(O)/C=C\C(=O)O (stereo not drawn) | > 56 | < 56 | > 3.2 | 
CCN(C(=O)C(C)(C)C1(O)CCN(CCc2ccccc2Cl)CC1)c1ccccc1OC.O=C(O)/C=C/C(=O)O | > 18 | > 100 | > 56 | IC50 [4]: 35 nM; IC50 [5]: 7.5 nM
